Laboratory results from ChEMBL document CHEMBL2434879, “Small molecular inhibitors of miR-1 identified from photocycloadducts of acetylenes with 2-methoxy-1,4-naphthalenequinone” (Bioorg Med Chem, 2013).
Calls of active or inactive are those of the source. The rule behind the calls is not given here.

Legend:
Format in all cases: cell-based
[1] = test system: Nucleic Acid; assay: Inhibition of microRNA miR-1 (unknown origin) transfected in mouse C2C12 cells at 5 uM after 48 hrs by luciferase reporter gene assay relative to DMSO-treated control
Summary of the method: (§1)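 C2C12 co-transfected at 70% confluence with miR-1 luciferase reporter (0.25 µg) plus β-galactosidase plasmid (0.25 µg, transfection control) via lipofectamine 2000. After 6 h the medium was switched to DMEM with 2% horse serum to induce differentiation, and compound was added (DMSO final 1:1000). Cells were incubated 48 h at 37 °C, 5% CO2, then luciferase read and normalized to DMSO. Triplicates, mean ± SE (n = 3).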

[2] = test system: Nucleic Acid; assay: Inhibition of microRNA miR-214 (unknown origin) transfected in human A549 cells at 10 uM after 48 hrs by luciferase reporter gene assay relative to DMSO-treated control
Summary of the method: (§2)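 Cells transfected with the matching miRNA luciferase reporter ([…] for miR-150; A549 for miR-25 or miR-214), with β-gal as internal reference. Treated with 10 µM compound in high-glucose DMEM with 2% FBS (DMSO final 1:1000) for 48 h at 37 °C, 5% CO2. Luciferase signal was normalized to the DMSO control. Triplicates, mean ± SE (n = 3).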

[3] = test system: Nucleic Acid; assay: Inhibition of microRNA miR-25 (unknown origin) transfected in human A549 cells at 10 uM after 48 hrs by luciferase reporter gene assay relative to DMSO-treated control; summary of the method: as §2
[4] = test system: Nucleic Acid; assay: Inhibition of microRNA miR-150 (unknown origin) transfected in mouse […] cells at 10 uM after 48 hrs by luciferase reporter gene assay relative to DMSO-treated control; summary of the method: as §2
[5] = test system: Nucleic Acid; assay: Inhibition of microRNA miR-1 (unknown origin) transfected in mouse C2C12 cells at 10 uM after 48 hrs by luciferase reporter gene assay relative to DMSO-treated control; summary of the method: as §1
[6] = test system: Nucleic Acid; assay: Inhibition of microRNA miR-1 (unknown origin) transfected in mouse C2C12 cells after 48 hrs by luciferase reporter gene assay relative to DMSO-treated control; summary of the method: as §1
[7] = test system: Nucleic Acid; assay: Reduction in cytoplasmic level of microRNA miR-9 (unknown origin) transfected in human MCF7 cells at 10 uM after 48 hrs by quantitative RT-PCR method relative to DMSO-treated control
Summary of the method: (§3)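 Total RNA (TRIZOL) taken after 48 h compound or DMSO treatment from differentiated C2C12 (miR-1), HeLa (miR-21), A549 (miR-25, miR-214), MCF-7 (miR-9) and […] (miR-150). 2 µg RNA per RT with miRNA-specific primers (16 °C 30 min, 42 °C 30 min, 85 °C 5 min). TaqMan qPCR: 95 °C 10 min, then 40 cycles of 95 °C 15 s and 60 °C 1 min. Comparative Ct method, normalized to DMSO; triplicates, mean ± SE (n = 3).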

[8] = test system: Nucleic Acid; assay: Reduction in cytoplasmic level of microRNA miR-21 (unknown origin) transfected in human HeLa cells at 10 uM after 48 hrs by quantitative RT-PCR method relative to DMSO-treated control; summary of the method: as §3
[9] = test system: Nucleic Acid; assay: Reduction in cytoplasmic level of microRNA miR-214 (unknown origin) transfected in human A549 cells at 10 uM after 48 hrs by quantitative RT-PCR method relative to DMSO-treated control; summary of the method: as §3
[10] = test system: Nucleic Acid; assay: Reduction in cytoplasmic level of microRNA miR-25 (unknown origin) transfected in human A549 cells at 10 uM after 48 hrs by quantitative RT-PCR method relative to DMSO-treated control; summary of the method: as §3
[11] = test system: Nucleic Acid; assay: Reduction in cytoplasmic level of microRNA miR-150 (unknown origin) transfected in mouse […] cells at 10 uM after 48 hrs by quantitative RT-PCR method relative to DMSO-treated control; summary of the method: as §3
[12] = test system: Nucleic Acid; assay: Reduction in cytoplasmic level of microRNA miR-1 (unknown origin) transfected in mouse C2C12 cells at 10 uM after 48 hrs by quantitative RT-PCR method relative to DMSO-treated control; summary of the method: as §3
[13] = test system: Nucleic Acid; assay: Inhibition of microRNA miR-9 (unknown origin) transfected in human MCF7 cells at 10 uM after 48 hrs by luciferase reporter gene assay relative to DMSO-treated control
Summary of the method: (§4)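 Reporter cells for miR-21 (HeLa) or miR-9 (MCF-7) given 10 µM compound for 48 h. Luciferase signal normalized to DMSO control. Triplicates, mean ± SE (n = 3).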

[14] = test system: Nucleic Acid; assay: Inhibition of microRNA miR-21 (unknown origin) transfected in human HeLa cells at 10 uM after 48 hrs by luciferase reporter gene assay relative to DMSO-treated control; summary of the method: as §4

COC12C(=O)c3ccccc3C(=O)C1C(c1ccc(OC(C)=O)c3ncccc13)=C2[Si](C)(C)C (centres undefined)
inhibition [1]: inactive

COC12C(=O)c3ccccc3C(=O)C1C(c1ccccc1)=C2c1ccc(O)c2ncccc12 (centres undefined)
inhibition [1]: Active

COC12C(=O)c3ccccc3C(=O)C1C(C1CC1)=C2c1cnccn1 (centres undefined)
fold change (FC) [2]: 0.74
fold change (FC) [3]: 0.83
fold change (FC) [4]: 1.63
fold change (FC) [5]: 0.84

COC12C=C(c3ccc(OC(=O)OC(C)(C)C)c4ncccc34)C1C(=O)c1ccccc1C2=O (centres undefined)
inhibition [1]: inactive

COC12C(=O)c3ccccc3C(=O)C1C(C1CC1)=C2c1ccc(OC(C)=O)c2ncccc12 (centres undefined)
inhibition [1]: inactive

COC12C(=O)c3ccccc3C(=O)C1C(c1ccc(OC(=O)OC(C)(C)C)c3ncccc13)=C2[Si](C)(C)C (centres undefined)
inhibition [1]: inactive

COC12C(=O)c3ccccc3C(=O)C1C(C1CC1)=C2c1cncnc1 (centres undefined)
fold change (FC) [2]: 1.28
fold change (FC) [3]: 1.16
fold change (FC) [4]: 1.02
fold change (FC) [5]: 2.06

COC12C(=O)c3ccccc3C(=O)C1C(C1CC1)=C2c1cccnc1 (centres undefined)
fold change (FC) [2]: 0.91
fold change (FC) [3]: 0.97
fold change (FC) [4]: 1.04
fold change (FC) [5]: 0.93

COC12C=C(c3ccc(O)c4ncccc34)C1C(=O)c1ccccc1C2=O (centres undefined)
inhibition [1]: inactive

COC12C(=O)c3ccccc3C(=O)C1C(c1ccccc1)=C2c1ccc(OC(=O)OC(C)(C)C)c2ncccc12 (centres undefined)
inhibition [6]: Dose-dependent effect
Activity [7]: inactive
Activity [8]: inactive
Activity [9]: inactive
Activity [10]: inactive
Activity [11]: inactive
fold change (FC) [12]: 4
inhibition [13]: inactive
inhibition [14]: inactive
fold change (FC) [2]: 1.01
fold change (FC) [3]: 0.95
fold change (FC) [4]: 1.35
fold change (FC) [5]: 7.11

COc1ccc(C2=C([Si](C)(C)C)C3(OC)C(=O)c4ccccc4C(=O)C23)c2cccnc12 (centres undefined)
inhibition [1]: Active

COC12C(=O)c3ccccc3C(=O)C1C(C1CC1)=C2c1ccc(OC(=O)OC(C)(C)C)c2ncccc12 (centres undefined)
inhibition [1]: inactive

COC12C(=O)c3ccccc3C(=O)C1C(C1CC1)=C2c1ccccn1 (centres undefined)
fold change (FC) [2]: 0.82
fold change (FC) [3]: 0.92
fold change (FC) [4]: 1.2
fold change (FC) [5]: 1.55

COC12C(=O)c3ccccc3C(=O)C1C(c1ccccc1)=C2c1ccc(OC(C)=O)c2ncccc12 (centres undefined)
inhibition [1]: inactive

COc1ccc(C2=C(c3ccccc3)C3C(=O)c4ccccc4C(=O)C23OC)c2cccnc12 (centres undefined)
inhibition [1]: Active

COc1ccc(C2=C(C3CC3)C3C(=O)c4ccccc4C(=O)C23OC)c2cccnc12 (centres undefined)
inhibition [1]: Active

COC12C(=O)c3ccccc3C(=O)C1C(c1ccccc1)=C2c1ccccc1 (centres undefined)
fold change (FC) [2]: 0.58
fold change (FC) [3]: 0.63
fold change (FC) [4]: 0.91
fold change (FC) [5]: 0.45

COC12C(=O)c3ccccc3C(=O)C1C(C1CC1)=C2c1cncc2ccccc12 (centres undefined)
fold change (FC) [2]: 1.1
fold change (FC) [3]: 1.16
fold change (FC) [4]: 1.75
fold change (FC) [5]: 0.87

COC12C(=O)c3ccccc3C(=O)C1C(C1CC1)=C2c1ccc(O)c2ncccc12 (centres undefined)
inhibition [1]: Active

COC12C(=O)c3ccccc3C(=O)C1C(c1ccccn1)=C2c1ccccc1 (centres undefined)
fold change (FC) [2]: 0.95
fold change (FC) [3]: 0.95
fold change (FC) [4]: 1.16
fold change (FC) [5]: 0.9

COC12C(=O)c3ccccc3C(=O)C1C(c1ccc(O)c3ncccc13)=C2[Si](C)(C)C (centres undefined)
inhibition [1]: Active

COC12C(=O)c3ccccc3C(=O)C1C(C1CC1)=C2c1cnc2ccccc2c1 (centres undefined)
fold change (FC) [2]: 0.93
fold change (FC) [3]: 1
fold change (FC) [4]: 0.83
fold change (FC) [5]: 1.36

COC12C(=O)c3ccccc3C(=O)C1C(c1cnccn1)=C2c1ccccc1 (centres undefined)
fold change (FC) [2]: 0.93
fold change (FC) [3]: 1.01
fold change (FC) [4]: 1.32
fold change (FC) [5]: 1.12

COc1ccc(C2=CC3(OC)C(=O)c4ccccc4C(=O)C23)c2cccnc12 (centres undefined)
inhibition [1]: inactive

COC12C=C(c3ccc(OC(C)=O)c4ncccc34)C1C(=O)c1ccccc1C2=O (centres undefined)
inhibition [1]: inactive
